Hits are enriched below; roughly 2.1% of the tested compounds scored in any of these assays.
KLF5 inh: suppresses KLF5 promoter-driven expression | DLD-1 KLF5 promoter-luciferase reporter, luminescence | inhibition, % at 5 µM | hit rate 0.23% among 290,000;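 active = inhibition above a per-plate limit of that plate's mean compound inhibition plus 3 SD, cut at about 60% in these data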;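 note: 0% = DMSO wells and 100% = LY294002 at 200 µM; higher means less KLF5 promoter-driven luciferase light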
b-catenin transl: modulators of beta-catenin nuclear translocation | HeLa beta-catenin nuclear translocation, immunofluorescence imaging | nuclear translocation activity, % at 5 µM | hit rate 0.3% among 190,000 | AID 1665;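 active = nuclear translocation activity above 50% at 5 µM, with a well cell count of 50 or more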;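 note: per-cell ratio of nuclear to cytoplasmic median beta-catenin stain intensity; plate controls were DMSO negative control for no effect and GSK-3 inhibitor IX positive control for full effect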
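test system = HeLa cells, endogenous beta-catenin | dosing = single 5 µM dose plus 0.02–20 µM confirmation series | times = compound treatment 24 h, 37°C, 5% CO2 | technique = beta-catenin immunofluorescence imaging with DAPI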
MT stabilize HCS: stabilizes microtubules in HeLa cells. HeLa tubulin immunostaining HCS, 24 h; share of cells brighter than vehicle mean+2SD. % tubulin-high responders, % at 10 µM. hit rate 0.83% among 200,000. AID 2205;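 active = plate Z-score above 3 for both tubulin-high and condensed-nucleus cell shares, with cell loss under 80%, at 10 µM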;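 note: anti alpha tubulin signal scored within the nucleus-defined area of each cell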
Ba/F3 V617F tox: loss of viability in JAK2V617F-driven Ba/F3 cells; inhibition, % at 5.6 µM; hit rate 1.1% among 220,000; Ba/F3 EpoR-JAK2V617F viability, ATP luminescence;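 active = inhibition above the campaign mean plus 3 SD over all tested compounds, cut at about 24% in these data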;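 note: cytokine-independent growth of Ba/F3 cells driven by EpoR plus mutant JAK2; 0% = DMSO-treated cells and 100% = JAK inhibitor I control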
BaF3 parental: parental Ba/F3 viability inhibition as JAK2V617F counter-screen; CellTiter-Glo ATP luminescence; inhibition, % at 5.6 µM; AID 1486; hit rate 1.1% among 220,000;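 active = inhibition above a per-campaign cutoff, the mean inhibition of all tested compounds plus 3 SD, cut at about 27% in these data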;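 note: 0% = DMSO wells and 100% = JAK Inhibitor I control wells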
IEC-6 cytotox: IEC-6 cytotoxicity, counter-screen for KLF5 inhibitors. luminescence viability. inhibition, % at 5 µM. hit rate 0.78% among 290,000. AID 1825; in the data active = inhibition above about 22%;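 note: 0% = plate median of test compound wells and 100% = cytotoxic reference compound wells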
Starred values were filed as active, the others as inactive; x = no result given.

SMILES | KLF5 inh | b-catenin transl | MT stabilize HCS | Ba/F3 V617F tox | BaF3 parental | IEC-6 cytotox
CCn1c2ccccc2c2cc(NC(=O)CSc3nnc(-c4cccc(C)c4)o3)ccc21 | 3.1 | x | 13.3 | -3.3 | 0.5 | 4.9
Cn1cc(CN2CCN(Cc3cccnc3)CC2)c(-c2ccc3c(c2)OCCO3)n1 | -12.6 | 1.3 | x | -0.3 | 8.7 | -3.4
Cc1nc(NC(=O)c2ccccc2)sc1-c1csc(N)n1 | -79.1 | 8.5 | 6.1 | 60.7* | 69.0* | 16.7
COc1ccc(NC(=O)c2oc3ccccc3c2NC(=O)c2ccco2)cc1 | -19.1 | 1.4 | 2.9 | -2.2 | 35.2* | -4.7
CCC/C(O)=C1\C(=O)CC(c2ccccc2)CC1=NCCc1c(C)[nH]c2ccccc12 (configuration not stated) | 13.3 | 1.7 | 3.2 | 3.3 | 5.0 | 1.5
CC(=O)c1cccc(S(=O)(=O)NCCC(=O)O)c1 | 0.0 | -4.3 | 4.2 | -3.5 | 34.3* | 1.4
COc1cccc(C2=CC(c3cccc(OC)c3OC)n3nnnc3N2)c1 (configuration not stated) | 4.4 | -0.1 | 22.6* | 1.7 | 7.0 | 2.3
O=C(CCNS(=O)(=O)c1ccc(Cl)cc1)Nc1ccncc1 | -1.7 | x | x | x | x | 1.8
Cc1cc2oc(C(=O)NCc3ccccc3)cc(=O)c2cc1C | -15.7 | x | x | x | x | 21.9*
COc1ccc(NC(=O)c2c(N)no[n+]2[O-])c(OC)c1 | -31.9 | -1.4 | 3.2 | -3.2 | 2.1 | -1.5
CCCc1cc(C(=O)N/N=C/c2ccc(CC)s2)c2ccccc2n1 | 8.1 | x | 34.2* | 1.8 | 1.0 | 19.2
O=c1oc2ccccc2c(Nc2cc3ccccc3cc2O)c1[N+](=O)[O-] | 10.9 | 22.8 | 17.5* | -5.4 | 0.3 | 21.3
CCOC(=O)N1CCN(c2c(NCc3ccc(F)cc3)c(=O)c2=O)CC1 | 40.7 | 45.5 | x | 16.1 | 31.1* | 7.8
CCCCOc1ccc(CSCCN=C(N)N)cc1 | -20.9 | 2.7 | 9.3 | 38.5* | 76.2* | 1.8
N/C(=N/O)c1ccccc1N1CCC(Cc2ccccc2)CC1 | -5.0 | 1.7 | 4.8 | 71.7* | 68.7* | -7.9
Cc1ccccc1Cn1nnc(C(=O)Nc2cccc(C)c2C)c1N | 7.2 | 2.3 | 5.5 | 25.9* | 31.9* | 7.1
CCOC(=O)c1c2ccc(OCC(=O)N/N=C/c3ccc(Cl)cc3)cc2n2ccccc12 | -28.0 | -1.5 | 15.1 | 1.2 | 8.6 | 0.1
COc1ccc(CNC(=O)C2CC(c3ccccc3C(F)(F)F)=NO2)cc1 (configuration not stated) | x | 7.4 | x | x | x | x
COc1ccc(N2CCN(c3ccc(NC(=O)/C=C\C(=O)O)cc3)CC2)cc1 | 5.8 | x | x | x | x | -3.8
C=CCN=c1scc(-c2ccccc2)n1/N=C/c1ccccn1 | -67.4 | 3.1 | 3.9 | 52.9* | 56.7* | 30.9*
Cc1cccc(N2C(N)=NC(N)=NC23CCCCC3)c1 | -4.5 | -0.4 | 1.8 | 60.6* | 61.4* | -5.6
Cc1cc(C)c(C)c(S(=O)(=O)NCCCN2CCOCC2)c1C | -21.2 | -1.2 | 1.5 | 3.9 | 90.3* | 3.8
CC1CC(C)CN(C(=O)CSCC(=O)O)C1 (configuration not stated) | 3.1 | 0.1 | x | 0.2 | 2.2 | 2.9
CN(C)CCCNC1=CC(=O)CC(c2ccccc2)C1 (configuration not stated) | 18.3 | -0.4 | 2.4 | -2.9 | 1.3 | 3.5
CCOc1ccc(N2C(N)=NC(N)=NC2(C)C)cc1 | -41.6 | 1.5 | 3.3 | 94.2* | 98.4* | -4.0
SMILES | KLF5 inh | b-catenin transl | MT stabilize HCS | Ba/F3 V617F tox | BaF3 parental | IEC-6 cytotox
N=C1/C(=C\c2ccc(-c3cc(Cl)cc(Cl)c3)o2)C(=O)N=C2SC=C(c3ccccc3)N12 | -7.5 | -0.6 | 6.6 | 1.1 | 6.6 | -0.7
O=C(O)C(=O)Nc1ccc(NC(=O)C(c2ccccc2)c2ccccc2)cc1 | -38.8 | x | x | x | x | 0.3
CSc1ccc(/C=C(/NC(=O)c2ccc(C)cc2)C(=O)Nc2cccc(C)c2)cc1 | -20.3 | x | 4.5 | 2.1 | 2.9 | -0.9
CC(C)Nc1nc(NC(C)(C)C)nc(Oc2ccc(=O)n(-c3ccccc3)n2)n1 | -7.4 | 2.3 | 2.9 | -3.6 | -0.5 | 0.4
Cc1cc(=O)n(-c2ccc(C(=O)O)cc2)[nH]1 | -8.4 | -1.6 | 2.4 | 2.4 | 6.0 | -7.7
COc1cc(/C=N/NC(=O)c2cccc(S(=O)(=O)N3CCCCC3)c2)cc(Br)c1O | -18.1 | 4.5 | 4.4 | 3.5 | 7.5 | 4.5
NS(=O)(=O)c1ccc(-c2ccc(/C=N/NC(=O)c3ccc([N+](=O)[O-])cc3)o2)cc1 | 6.2 | -1.5 | x | -0.7 | 49.7* | 3.8
Cn1ncc(N=Cc2ccccc2)c1C(=O)Nc1cccc(Cl)c1 | -20.1 | 49.2 | 33.9* | -2.0 | -1.0 | 4.0
CC(C)(C)NC(=O)C(c1ccncc1)N(C(=O)Cn1nnc(-c2ccc(F)cc2)n1)c1ccc(F)cc1 (configuration not stated) | -9.4 | -0.5 | 3.0 | 3.1 | 81.3* | 3.2
COC(=O)CN1C(=O)N/C(=C/c2cc(OC)c(OC)cc2C)C1=O | -5.6 | 0.6 | 2.6 | -2.3 | 89.7* | 4.5
COc1cc(C2C(C#N)=C(N)Oc3cc(O)ccc32)cc2c1OCO2 (configuration not stated) | -22.4 | 3.3 | 15.5* | -2.6 | 2.8 | -2.1
CN(C(=S)SCc1ccccc1)C1CCS(=O)(=O)C1 (configuration not stated) | -17.3 | -4.3 | 2.9 | -0.4 | 3.2 | -6.3
Cc1cc(CN2C(=O)c3ccccc3C2=O)no1 | -17.1 | -3.9 | 13.8 | 3.1 | 2.1 | 2.2
CCOC(=O)C1CCCN(S(=O)(=O)c2ccc(OC)c3ccccc23)C1 (configuration not stated) | -15.2 | x | 11.1* | 0.3 | 3.1 | -5.5
O=C(NC(=S)Nc1cc(-c2nc3ccccc3[nH]2)ccc1Cl)c1ccc2c(c1)OCO2 | -81.3 | 5.3 | 14.1* | -2.4 | -0.1 | 0.7
N#CC(c1ccc(Cl)cc1)c1cccc(Cl)n1 (configuration not stated) | -7.3 | 1.7 | 3.9 | -2.7 | 48.1* | -2.6
CC(/C=C1\N=C(SCc2ccccc2Cl)SC1=O)=C\c1ccccc1 | -15.6 | x | 2.4 | -1.3 | 1.3 | -5.6
COc1ccc(-c2csc(Nc3ncccc3C)n2)cc1OC | -102.7 | 1.9 | 1.6 | 1.9 | 3.9 | 3.3
Fc1ccc(COc2ccc3ccccc3c2CNc2nn[nH]n2)cc1 | 20.8 | 9.4 | 3.9 | -3.4 | 1.9 | 3.6
Cc1ccc(O)c(C(=O)c2cnc3c(c2)CN(C)C(=O)N3)c1 | 23.0 | -0.3 | 6.9 | -4.0 | 2.1 | 2.7
CCOC(=O)N1CCN(c2c(NCc3ccccc3OC)c(=O)c2=O)CC1 | 4.3 | x | 4.9 | -2.1 | -1.6 | 3.7
C=CCNC(=O)CSc1cc([N+](=O)[O-])cc(S(=O)(=O)Cc2ccccc2)c1 | -6.3 | -1.3 | 1.3 | -4.8 | 38.3* | 2.5
COc1cccc(-n2nc(C(N)=O)c(O)cc2=O)c1 | -18.3 | -1.3 | 3.8 | 0.7 | 3.2 | -0.7

Bioassay records deposited in PubChem by several laboratories.
